# Published values gathered from unrelated publications.
# Target: Serine/threonine-protein kinase LATS1 (LATS1, Homo sapiens, UniProt O95835)
# One construct used (O95835 1-1130): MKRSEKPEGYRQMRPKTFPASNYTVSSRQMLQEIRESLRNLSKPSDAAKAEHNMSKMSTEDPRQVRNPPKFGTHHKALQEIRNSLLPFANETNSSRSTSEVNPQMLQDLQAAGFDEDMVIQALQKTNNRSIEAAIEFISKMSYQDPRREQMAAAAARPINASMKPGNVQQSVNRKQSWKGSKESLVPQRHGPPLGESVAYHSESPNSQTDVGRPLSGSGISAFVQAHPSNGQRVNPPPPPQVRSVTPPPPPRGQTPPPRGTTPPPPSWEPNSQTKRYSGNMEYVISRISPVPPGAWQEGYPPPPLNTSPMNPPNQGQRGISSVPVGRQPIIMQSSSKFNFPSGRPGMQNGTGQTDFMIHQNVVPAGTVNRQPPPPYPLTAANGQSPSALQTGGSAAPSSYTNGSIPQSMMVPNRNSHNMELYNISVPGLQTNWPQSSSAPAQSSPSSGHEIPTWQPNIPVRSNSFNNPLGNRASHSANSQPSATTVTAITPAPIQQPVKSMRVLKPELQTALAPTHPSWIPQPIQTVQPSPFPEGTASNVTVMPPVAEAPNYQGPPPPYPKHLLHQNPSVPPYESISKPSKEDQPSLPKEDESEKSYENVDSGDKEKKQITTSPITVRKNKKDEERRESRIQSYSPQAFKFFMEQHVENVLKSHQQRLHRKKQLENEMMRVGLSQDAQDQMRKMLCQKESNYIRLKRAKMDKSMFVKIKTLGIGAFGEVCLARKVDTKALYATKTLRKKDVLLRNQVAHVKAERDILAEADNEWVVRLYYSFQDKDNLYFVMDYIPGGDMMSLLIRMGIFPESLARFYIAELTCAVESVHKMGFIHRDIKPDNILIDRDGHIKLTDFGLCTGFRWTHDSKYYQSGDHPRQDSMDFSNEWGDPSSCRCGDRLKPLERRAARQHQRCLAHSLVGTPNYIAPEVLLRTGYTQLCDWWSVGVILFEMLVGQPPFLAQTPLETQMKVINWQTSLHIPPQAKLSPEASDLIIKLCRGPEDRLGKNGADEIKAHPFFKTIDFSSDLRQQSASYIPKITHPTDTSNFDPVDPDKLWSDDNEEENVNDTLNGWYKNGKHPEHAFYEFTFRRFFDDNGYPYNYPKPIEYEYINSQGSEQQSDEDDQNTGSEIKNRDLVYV
SMILES,observed,method,tested at,remaining binding [%]
C[C@@H](c1ccc(-n2cnc3c(N)ncnc32)cc1)N1CCc2nn(C)c(Cc3ccccc3)c2C1=O,binding,competition with immobilised ligand,0.1 µM,100
Cc1cnn2ncc(-c3ccnc(N(C)C)n3)c2c1,binding,,1 µM,48
O=C(NCCCN1CCOCC1)c1ccc(Nc2nccc(-c3cc4ccccc4s3)n2)cc1,binding,competition with immobilised ligand,1 µM,100
C[C@@H]1CCN(c2nccc(-c3cnn4ncccc34)n2)C1,binding,,1 µM,100
CCOCCn1cc(C(=O)Nc2ccc(-n3nc(-c4cccnc4)cc3C(F)(F)F)cn2)ccc1=O,cell-free assay,competition with immobilised ligand,1 µM,69
O=C(NCC1CCOCC1)c1n[nH]cc1NC(=O)c1c(F)cccc1F,binding,competition with immobilised ligand,1 µM,100
c1cnn2ncc(-c3ccnc(N4CCC45COC5)n3)c2c1,binding,,1 µM,88
FC(F)(F)Oc1cccc(-c2cnc3ccc(-c4ccncc4)nn23)c1,cell-free assay,competition with immobilised ligand,5 µM,100
CN(C)c1ncc(F)c(-c2cnn3ncccc23)n1,binding,,1 µM,100
COc1cc(-c2cn(C3CCc4c(F)cccc4N(CC(F)(F)F)C3=O)nn2)ccc1-n1cnc(C)c1 (centres unmarked),cell-free assay,competition with immobilised ligand,1 µM,93
CN(CCCC(F)(F)F)c1nccc(-c2cnn3ncccc23)n1,binding,,1 µM,78
COc1cnc(Nc2cccc(S(N)(=O)=O)c2)nc1N1CCN(c2ccccc2)C(=O)C1,binding,competition with immobilised ligand,1 µM,90
O=C(O)c1cc(-c2ccc(C3CCNCC3)cc2)c2ccc(-c3ccc(C(F)(F)F)cc3)cc2c1,cell-free assay,competition with immobilised ligand,1 µM,88
Cc1cnc(Nc2ccc(C(=O)N3CCC(N4CCCC4)CC3)cc2)nc1-c1cc2ccccc2s1,binding,competition with immobilised ligand,1 µM,89
O=C(O)[C@@H]1[C@@H](Cn2nnc3ccccc3c2=O)CC[C@H]1C(=O)c1ccc(OCCC2CCOCC2)cc1,cell-free assay,competition with immobilised ligand,1 µM,90
CNC(=O)[C@@H]1CC[C@@H](n2c(-c3ccc4cnccc4c3)nc3ccc(C(=O)NCc4cccc(C(N)=O)c4)cc32)C1,binding,competition with immobilised ligand,1 µM,100
O=C(Nc1ccc(Oc2ccc(F)cc2)cc1)N1CCc2ncccc2[C@H]1c1ccc(F)cc1,cell-free assay,competition with immobilised ligand,1 µM,86
N[C@@H]1CCN(c2nccc(-c3cnn4ncccc34)n2)C1,binding,,1 µM,100
N#Cc1ccc(Nc2ccc3[nH]c(=O)[nH]c3c2)c(Cl)c1,cell-free assay,competition with immobilised ligand,1 µM,76
O=C(c1ccc(Nc2nccc(-c3cc4ccccc4s3)n2)cc1)N1CCC(N2CCCC2)CC1,binding,competition with immobilised ligand,1 µM,93
